Tests used:
[1] = folding enthalpy; higher = less favourable; fluorescence melt of hairpins on a sequencing array, two-state fit; details: sodium 0.088 M
Summary of the method: (§1)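 Folding enthalpy and melting temperature were estimated with bootstrapped two-state fits and combined across four replicates by inverse-variance weighting, with fitted temperatures raised by 9.35 °C to match UV melts. The data were Cy3 fluorescence of library hairpins, with annealed Cy3 and quencher oligos, on a sequenced MiSeq flow cell in 50 mM Na-HEPES pH 8.0, 25 mM NaCl, imaged in 2.5 °C steps up to 60 °C and normalised to pre-quench Cy3 and control constructs.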

[2] = melting temperature; fluorescence melt of hairpins on a sequencing array, two-state fit, raised by 9.35 °C to match UV melts; details: sodium 0.088 M
Summary of the method: as §1

Row | Sequence | folding enthalpy [1] | Tm [2]
1 | GAGCGCGGAAACGCACCC (.(.(((....))).).) | -31.3 kJ/mol | 31.7 °C
2 | GAGCGGGGAAACCCACTC (((.(((....))).))) | -119 kJ/mol | 46.2 °C
3 | GAGCGGGGAAACCCGTTC ((.((((....)))).)) | -84.2 kJ/mol | 53 °C
4 | GAGCGTACGAAAGTACTC (((..(((....)))))) | -55.9 kJ/mol | 27 °C
5 | GAGCGTGGAAACGTGCTC ((((..(....)..)))) | -80.8 kJ/mol | 47.6 °C
6 | GAGCTACGAAAGTACCTC (((.(((....))).))) | -79.6 kJ/mol | 30.6 °C
7 | GAGCTAGGAAACTAGCTC (((((((....))))))) | -159 kJ/mol | 62.4 °C
8 | GAGCTCCGAAAGGAACTC (((.(((....))).))) | -115 kJ/mol | 50.6 °C
9 | GAGCTCCGAAAGGACCTC (((.(((....))).))) | -84.5 kJ/mol | 38.1 °C
10 | GAGCTCGGAAACGGGTTC ((.(.((....)).).)) | -59.6 kJ/mol | 42.3 °C
11 | GAGCTGGAAACAGCTC ((((((....)))))) | -109 kJ/mol | 67.6 °C
12 | GAGCTTGGAAACAGGCTC ((((.((....)).)))) | -188 kJ/mol | 49.3 °C
13 | GAGCTTGGAAACGAGCTC (((((.(....).))))) | -189 kJ/mol | 53.4 °C
14 | GAGGAAGCGAAAGCTCTC (((..(((....)))))) | -57.4 kJ/mol | 35.4 °C
15 | GAGGACACGAAAGTGCTC (((..(((....)))))) | -60.4 kJ/mol | 35.9 °C
16 | GAGGACCGAAAGGTACTC (((.(((....))).))) | -140 kJ/mol | 64.9 °C
17 | GAGGACCGAAAGGTGCTC (((.(((....))).))) | -135 kJ/mol | 60.4 °C
18 | GAGGACGAAAGTCACTC ((((((....))).))) | -75.1 kJ/mol | 43.1 °C
19 | GAGGACGAAAGTCGCCTC ((((((....)))..))) | -62.4 kJ/mol | 38.9 °C
20 | GAGGACGAAAGTCTCTC ((((((....))).))) | -75.4 kJ/mol | 46.5 °C
21 | GAGGACGAAAGTCTTCTC ((((((....)))..))) | -96.3 kJ/mol | 48 °C
22 | GAGGACGGAAACATCCTC (((((.(....).))))) | -112 kJ/mol | 38.3 °C
23 | GAGGACGGAAACGCCCTC ((((.((....)).)))) | -198 kJ/mol | 51.7 °C

Row | Sequence | folding enthalpy [1] | Tm [2]
24 | GAGGAGGGAAACCTCTTC ((.((((....)))).)) | -116 kJ/mol | 47.8 °C
25 | GAGGATGAAAATCCTC ((((((....)))))) | -155 kJ/mol | 54.7 °C
26 | GAGGATGGAAACACCCTC ((((.((....)).)))) | -137 kJ/mol | 38.1 °C
27 | GAGGCAACGAAAGTTCTC (((..(((....)))))) | -47.2 kJ/mol | 24.4 °C
28 | GAGGCACGAAAGTGCTC (((.(((....)))))) | -39.1 kJ/mol | 45.9 °C
29 | GAGGCAGGAAACCGCCTC (((((.(....).))))) | -139 kJ/mol | 54.9 °C
30 | GAGGCCGAAAGGCAGCTC ((((((....)))..))) | -57.4 kJ/mol | 50.6 °C
31 | GAGGCCGAAAGGCCCCTC ((((((....)))..))) | -40.2 kJ/mol | 49.7 °C
32 | GAGGCCGAAAGGCTACTC ((((((....)))..))) | -48.9 kJ/mol | 42.9 °C
33 | GAGGCCGAAAGGCTGCTC ((((((....)))..))) | -50.5 kJ/mol | 45.9 °C
34 | GAGGCCGGAAACGACCTC ((((.((....)).)))) | -188 kJ/mol | 52.9 °C
35 | GAGGCGGGAAACCACCTC ((((.((....)).)))) | -154 kJ/mol | 49.1 °C
36 | GAGGCGGGAAACCGCCCC (.(((((....))))).) | -29.7 kJ/mol | 46.4 °C
37 | GAGGCTGCGAAAGCACTC (((..(((....)))))) | -46.9 kJ/mol | 34.3 °C
38 | GAGGGACCGAAAGGTCTC (((..(((....)))))) | -48.6 kJ/mol | 38.3 °C
39 | GAGGGACGAAAGTCGCTC (((.(((....))).))) | -144 kJ/mol | 65.6 °C
40 | GAGGGAGAAATCCCTC ((((((....)))))) | -150 kJ/mol | 53.8 °C
41 | GAGGGCGAAAGCCACCTC ((((((....)))..))) | -46 kJ/mol | 38.1 °C
42 | GAGGGCGAAAGCCGGCTC ((((((....)))..))) | -50.7 kJ/mol | 51 °C
43 | GAGGGCGGAAACACCCTC (((((.(....).))))) | -141 kJ/mol | 49.6 °C
44 | GAGGGGACGAAAGTCCTC (((..(((....)))))) | -37 kJ/mol | 41.2 °C
45 | GAGGGGCCGAAAGGCCTC (((..(((....)))))) | -31 kJ/mol | 46.4 °C
46 | GAGGGGGGAAACCTCCTC ((((.((....)).)))) | -141 kJ/mol | 51.4 °C

Row | Sequence | folding enthalpy [1] | Tm [2]
47 | GAGGGTCCGAAAGGACTC (((..(((....)))))) | -39.8 kJ/mol | 41.3 °C
48 | GAGGGTGGAAACGCCTTC ((.((.(....).)).)) | -108 kJ/mol | 34.1 °C
49 | GAGGGTGGAAACGCTCTC (((.(.(....).).))) | -84.9 kJ/mol | 49.4 °C
50 | GAGGTACGAAAGTAACTC (((.(((....))).))) | -162 kJ/mol | 54.1 °C
51 | GAGGTAGGAAACTGCCTC ((((.((....)).)))) | -155 kJ/mol | 49.9 °C
52 | GAGGTCCGAAAGGAACTC (((.(((....))).))) | -170 kJ/mol | 61.5 °C
53 | GAGGTCGGAAACAACCTC (((((.(....).))))) | -121 kJ/mol | 41.2 °C
54 | GAGGTCGGAAACGGTCTC (((..((....))..))) | -97.9 kJ/mol | 39.6 °C
55 | GAGGTGCGAAAGCAACTC (((.(((....))).))) | -109 kJ/mol | 66.5 °C
56 | GAGGTTGAAAAACCTC ((((((....)))))) | -136 kJ/mol | 58.2 °C
57 | GAGGTTGGAAACAACCTC (((((((....))))))) | -181 kJ/mol | 65.8 °C
58 | GAGGTTGGAAACAGCCTC ((((.((....)).)))) | -136 kJ/mol | 50.1 °C
59 | GAGGTTGGAAACAGCTTC ((.(.((....)).).)) | -151 kJ/mol | 39.9 °C
60 | GAGGTTGGAAACGATCTC (((.(.(....).).))) | -72.3 kJ/mol | 29.5 °C
61 | GAGTAACGAAAGTTCTC (((.(((....)))))) | -91.8 kJ/mol | 37.1 °C
62 | GAGTACCGAAAGGTCCTC (((.(((....))).))) | -105 kJ/mol | 45.3 °C
63 | GAGTACCGAAAGGTCTC (((.(((....)))))) | -90.4 kJ/mol | 48.7 °C
64 | GAGTACGAAAGTAGCCTC ((((((....)))..))) | -49.4 kJ/mol | 27.3 °C
65 | GAGTACGAAAGTAGCTC ((((((....))).))) | -97.7 kJ/mol | 37.5 °C
66 | GAGTACGGAAACGTACTC (((((((....))))))) | -178 kJ/mol | 64 °C
67 | GAGTAGAAATACTC (((((....))))) | -69.9 kJ/mol | 36.5 °C
68 | GAGTAGACGAAAGTCCTC (((..(((....)))))) | -59 kJ/mol | 32.8 °C
69 | GAGTAGCCGAAAGGCCTC (((..(((....)))))) | -44.9 kJ/mol | 38.4 °C

Row | Sequence | folding enthalpy [1] | Tm [2]
70 | GAGTAGCGAAAGCTCCTC (((.(((....))).))) | -83.7 kJ/mol | 39.5 °C
71 | GAGTAGCGAAAGCTCTC (((.(((....)))))) | -74.6 kJ/mol | 46.2 °C
72 | GAGTAGGGAAACCTACCC (.(((((....))))).) | -64.6 kJ/mol | 35.1 °C
73 | GAGTAGGGAAACCTATTC ((.((((....)))).)) | -107 kJ/mol | 32.5 °C
74 | GAGTATGAAAATACTC ((((((....)))))) | -153 kJ/mol | 50.3 °C
75 | GAGTCAGGAAACTGGCTC (((.(((....))).))) | -181 kJ/mol | 54.1 °C
76 | GAGTCCCGAAAGGGCCTC (((.(((....))).))) | -111 kJ/mol | 52.4 °C
77 | GAGTCCCGAAAGGGCTC (((.(((....)))))) | -107 kJ/mol | 59.5 °C
78 | GAGTCCGAAAGGAATCTC ((((((....)))..))) | -78.5 kJ/mol | 50.2 °C
79 | GAGTCCGAAAGGACCCTC ((((((....)))..))) | -43.1 kJ/mol | 43.5 °C
80 | GAGTCCGAAAGGAGGCTC ((((((....)))..))) | -86.8 kJ/mol | 47.4 °C
81 | GAGTCCGAAAGGATGCTC ((((((....)))..))) | -70.6 kJ/mol | 40.5 °C
82 | GAGTCCGAAAGGATTCTC ((((((....)))..))) | -102 kJ/mol | 50.6 °C
83 | GAGTCGCGAAAGCGCCTC (((.(((....))).))) | -99 kJ/mol | 54.8 °C
84 | GAGTCGCGAAAGCGTCTC (((.(((....))).))) | -93.3 kJ/mol | 54.7 °C
85 | GAGTCGGCGAAAGCCCTC (((..(((....)))))) | -40.2 kJ/mol | 25.6 °C
86 | GAGTCTCCGAAAGGACTC (((..(((....)))))) | -91.2 kJ/mol | 39 °C
87 | GAGTGAACGAAAGTTCTC (((..(((....)))))) | -47.1 kJ/mol | 29.9 °C
88 | GAGTGACGAAAGTCCTC (((.(((....)))))) | -81.4 kJ/mol | 47.9 °C
89 | GAGTGAGGAAACTTACTC ((((.((....)).)))) | -117 kJ/mol | 38.1 °C
90 | GAGTGCGAAAGCAACCTC ((((((....)))..))) | -56.3 kJ/mol | 37.7 °C
91 | GAGTGCGAAAGCAAGCTC ((((((....)))..))) | -59.5 kJ/mol | 43.6 °C

— the array DNA melting data of Ke et al. (doi:10.1101/2024.01.08.574731)
